Data reported in ChEMBL document CHEMBL1156776, “Hybrid inhibitors of phosphatidylinositol 3-kinase (PI3K) and the mammalian target of rapamycin (mTOR): design, synthesis, and superior antitumor activity of novel wortmannin-rapamycin conjugates” (J Med Chem, 2010).
Values after ≈ are worked out from the molar mass of the structure shown. Active and inactive are the calls of the source. The rule behind the calls is not given here.

Assays:
[1] = Inhibition of PI3K
[2] = Stability in nude mouse whole blood assessed as 8-((4S,4aR,6aS,7S,9aR,E)-5-(carboxyoxy)-1-(((3-(dimethylamino)propyl)(methyl)amino)methylene)-11-hydroxy-4-(methoxymethyl)-4a-methyl-2,10-dioxo-1,2,4,4a,5,6,6a,7,8,9,9a,10-dodecahydroindeno[4,5-h]isochromen-7-yloxy)-8-oxooctanoic acid formation; type: ADME, tissue-based
Outline: (§1)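 Compound was incubated in nude mouse plasma or whole blood at 37 °C for 2 h, with heparin or sodium fluoride/EDTA as anticoagulant. Time-point samples were quenched with acetonitrile, dried, reconstituted and analysed by LC/MS for parent and hydrolysis products.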

U-87MG ATCC [3] = assay: Antitumor activity against human U87MG cells xenografted in nude mouse assessed as tumor growth inhibition administered iv once weekly; type: functional
Outline: (§2)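 U87MG glioma xenografts in nude mice were staged and randomized (n = 10). Dosing was iv once weekly in D5W (days 0, 6 or days 0, 6, 13), with vehicle controls. Tumor volume was measured twice weekly.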

[4] = target: Serine/threonine-protein kinase mTOR (Homo sapiens) (UniProt P42345); assay: Inhibition of mTOR
[5] = Stability in mouse plasma assessed as compound remaining after 5 mins relative to basal level; type: ADME, cell-free; conditions: read-out: Stability
Outline: (§3)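 Compound was incubated in heparinized plasma at 37 °C for 2 h. Samples taken at various time points were quenched with acetonitrile, dried under nitrogen and reconstituted in methanol/water 20:80. Intact compound was quantified by LC/MS.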

Homo sapiens [6] = organism: Homo sapiens; assay: Stability in human plasma assessed as compound remaining after 120 mins relative to basal level
[7] = Stability in human liver microsomes assessed as compound remaining after 30 mins; type: ADME, Microsome; conditions: read-out: Stability
Outline: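 Compound (10 μM) was incubated with human liver microsomes (1 mg/mL) at 37 °C for 30 min, alongside buffer (pH 7.4) and boiled-microsome controls. NADPH dependence was examined. Reactions were quenched with 3 volumes of cold acetonitrile.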

Homo sapiens [8] = organism: Homo sapiens; assay: Stability in human plasma assessed as compound remaining after 90 mins relative to basal level
A498 = assay: Antitumor activity against human A498 cells xenografted in nude mouse assessed as tumor growth inhibition at 30 mg/kg, iv once weekly
[9] = Stability in rat plasma assessed as compound remaining after 5 mins relative to basal level; type: ADME, cell-free; conditions: read-out: Stability; outline: as §3
[10] = Stability in nude mouse liver microsomes assessed as compound remaining after 30 mins; type: ADME, Microsome; conditions: read-out: Stability
Outline: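 Female nude mouse liver microsomes were incubated with compound for 30 min at 37 °C, with NADPH dependence examined. Remaining parent and hydrolysis products were measured.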

[11] = Stability in mouse plasma assessed as compound remaining after 120 mins relative to basal level; type: ADME, cell-free; conditions: read-out: Stability; outline: as §3
[12] = Solubility in water; type: physicochemical
[13] = Stability in rat plasma assessed as compound remaining after 60 mins relative to basal level; type: ADME, cell-free; conditions: read-out: Stability; outline: as §3
U-87MG ATCC [14] = assay: Antitumor activity against human U87MG cells xenografted in nude mouse assessed as inhibition of S6K phosphorylation at 15 mg/kg, iv administered as single dose measured after 2 hrs; type: functional, organism-based; set-up: dose 15 mg/kg
Homo sapiens [15] = organism: Homo sapiens; assay: Stability in human plasma assessed as compound remaining after 60 mins relative to basal level
Homo sapiens [16] = organism: Homo sapiens; assay: Stability in human plasma assessed as compound remaining after 30 mins relative to basal level
[17] = Stability in rat plasma assessed as compound remaining after 30 mins relative to basal level; type: ADME, cell-free; conditions: read-out: Stability; outline: as §3
[18] = Stability in rat plasma assessed as compound remaining after 15 mins relative to basal level; type: ADME, cell-free; conditions: read-out: Stability; outline: as §3
[19] = Stability in nude mouse whole blood assessed as release of (4S,4aR,6aS,7S,9aR,E)-1-(((3-(dimethylamino)propyl)(methyl)amino)methylene)-7,11-dihydroxy-4-(methoxymethyl)-4a-methyl-2,10-dioxo-1,2,4,4a,5,6,6a,7,8,9,9a,10-dodecahydroindeno[4,5-h]isochromen-5-yl hydrogen carbonate; type: ADME, tissue-based; outline: as §1
[20] = Stability in mouse plasma assessed as compound remaining after 15 mins relative to basal level; type: ADME, cell-free; conditions: read-out: Stability; outline: as §3
[21] = Stability in rat plasma assessed as compound remaining after 120 mins relative to basal level; type: ADME, cell-free; conditions: read-out: Stability; outline: as §3
Homo sapiens [22] = organism: Homo sapiens; assay: Stability in human plasma assessed as compound remaining after 5 mins relative to basal level
[23] = Stability in nude mouse whole blood assessed as rapamycin formation; type: ADME, tissue-based; outline: as §1
Homo sapiens [24] = organism: Homo sapiens; assay: Stability in human plasma assessed as compound remaining after 15 mins relative to basal level
[25] = Stability in rat plasma assessed as compound remaining after 90 mins relative to basal level; type: ADME, cell-free; conditions: read-out: Stability; outline: as §3
HT-29 = assay: Antitumor activity against human HT-29 cells xenografted in nude mouse assessed as tumor growth inhibition at 15 mg/kg, iv once weekly; type: functional, organism-based; set-up: dose 15 mg/kg
Outline: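 Nude mice bearing HT29 colon xenografts were randomized into groups (n = 10) and dosed iv once weekly. Agents were in 5% dextrose in water, or in 4% ethanol/5% polysorbate 80/5% PEG400 for the rapamycin-type agent. Tumor growth was monitored against vehicle.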

U-87MG ATCC [26] = assay: Antitumor activity against human U87MG cells xenografted in nude mouse assessed as tumor growth inhibition at 5 mg/kg, iv once weekly; type: functional, organism-based; set-up: dose 5 mg/kg; outline: as §2
[27] = Stability in mouse plasma assessed as compound remaining after 60 mins relative to basal level; type: ADME, cell-free; conditions: read-out: Stability; outline: as §3
U-87MG ATCC [28] = assay: Antitumor activity against human U87MG cells xenografted in nude mouse assessed as inhibition of AKT T308 phosphorylation at 15 mg/kg, iv administered as single dose measured after 2 hrs; type: functional, organism-based; set-up: dose 15 mg/kg
Outline: (§4)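 Nude mice bearing U87MG tumors got a single iv dose. Tumors were excised 2 h later and analysed by Western blot for phosphoproteins (AKT S473, T308) against vehicle-treated controls.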

U-87MG ATCC [29] = assay: Antitumor activity against human U87MG cells xenografted in nude mouse assessed as inhibition of AKT S473 phosphorylation at 15 mg/kg, iv administered as single dose measured after 2 hrs; type: functional, organism-based; set-up: dose 15 mg/kg; outline: as §4
[30] = Stability in mouse plasma assessed as compound remaining after 90 mins relative to basal level; type: ADME, cell-free; conditions: read-out: Stability; outline: as §3
U-87MG ATCC [31] = assay: Antitumor activity against human U87MG cells xenografted in nude mouse assessed as tumor growth inhibition at 3 mg/kg, iv once weekly; type: functional, organism-based; set-up: dose 3 mg/kg; outline: as §2
[32] = Stability in mouse plasma assessed as compound remaining after 30 mins relative to basal level; type: ADME, cell-free; conditions: read-out: Stability; outline: as §3
Plasma = assay: Stability in mouse plasma in presence of esterase inhibitor sodium fluoride; type: ADME, cell-free; outline: as §1

COC[C@H]1OC(=O)/C(=C\N(C)CCCN(C)C)C2=C(O)C(=O)C3=C([C@H](OC(C)=O)C[C@]4(C)[C@@H](OC(=O)CCCCCCC(=O)O[C@@H]5CC[C@@H](C[C@@H](C)[C@@H]6CC(=O)[C@H](C)/C=C(\C)[C@@H](O)[C@@H](OC)C(=O)[C@H](C)C[C@H](C)/C=C/C=C/C=C(\C)[C@@H](OC)C[C@@H]7CC[C@@H](C)[C@@](O)(O7)C(=O)C(=O)N7CCCC[C@H]7C(=O)O6)C[C@H]5OC)CC[C@@H]34)[C@]21C
inhibition [1]: inactive | Stability [2]: Unstable | Activity (U-87MG ATCC [3]): Dose-dependent effect | inhibition [4]: inactive | remaining at 5 min [5]: 53% | remaining at 2 h (Homo sapiens [6]): 83% | remaining at 0.5 h [7]: ≥ 50% | remaining at 1.5 h (Homo sapiens [8]): 82% | Activity (A498): Active | remaining at 5 min [9]: 91% | remaining at 0.5 h [10]: ≥ 50% | remaining at 2 h [11]: 8% | solubility ([12]; buffer): Soluble | solubility ([12]; water, read-out: solubility): 460 µg/mL (≈ 288 µM) | remaining at 1 h [13]: 64% | Activity (U-87MG ATCC [14]): Active | remaining at 1 h (Homo sapiens [15]): 83% | remaining at 0.5 h (Homo sapiens [16]): 91% | remaining at 0.5 h [17]: 71% | remaining at 0.25 h [18]: 80% | Stability [19]: Stable | remaining at 0.25 h [20]: 39% | remaining at 2 h [21]: 46% | remaining at 5 min (Homo sapiens [22]): 86% | Stability [23]: Unstable | remaining at 0.25 h (Homo sapiens [24]): 93% | remaining at 1.5 h [25]: 53% | Activity (HT-29): Active | Activity (U-87MG ATCC [26]): Active | remaining at 1 h [27]: 13% | Activity (U-87MG ATCC [28]): Active | Activity (U-87MG ATCC [29]): Active | remaining at 1.5 h [30]: 10% | Activity (U-87MG ATCC [31]): Active | remaining at 0.5 h [32]: 18% | Stability (Plasma): Stable
